Reference: ChEMBL document CHEMBL1135657, “Novel dual inhibitors of AChE and MAO derived from hydroxy aminoindan and phenethylamine as potential treatment for Alzheimer's disease” (J Med Chem, 2002)

Key:
Acetylcholinesterase [1] = target: T1, Acetylcholinesterase (Homo sapiens, UniProt P22303); experiment: In vitro inhibitory concentration against purified Acetylcholinesterase of human erythrocytes
Butyrylcholinesterase [2] = target: T2, Butyrylcholinesterase (Equus caballus, UniProt Q9N1N9); experiment: In vitro inhibitory concentration against Butyrylcholinesterase of horse serum; value ranges from 0.016-0.021
Outline: (§1)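 Ellman assay followed, with 200 µM butyrylthiocholine as substrate. Runs were in triplicate with four-point dose-response curves. IC50 and fiducial limits came from log concentration versus % inhibition.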

[3] = target: T3, Amine oxidase [flavin-containing] B (Rattus norvegicus, UniProt P19643); experiment: In vitro inhibitory concentration against Monoamine oxidase B of rat brain homogenates; value ranges from 90-260
T3 sequence (P19643 whole entry): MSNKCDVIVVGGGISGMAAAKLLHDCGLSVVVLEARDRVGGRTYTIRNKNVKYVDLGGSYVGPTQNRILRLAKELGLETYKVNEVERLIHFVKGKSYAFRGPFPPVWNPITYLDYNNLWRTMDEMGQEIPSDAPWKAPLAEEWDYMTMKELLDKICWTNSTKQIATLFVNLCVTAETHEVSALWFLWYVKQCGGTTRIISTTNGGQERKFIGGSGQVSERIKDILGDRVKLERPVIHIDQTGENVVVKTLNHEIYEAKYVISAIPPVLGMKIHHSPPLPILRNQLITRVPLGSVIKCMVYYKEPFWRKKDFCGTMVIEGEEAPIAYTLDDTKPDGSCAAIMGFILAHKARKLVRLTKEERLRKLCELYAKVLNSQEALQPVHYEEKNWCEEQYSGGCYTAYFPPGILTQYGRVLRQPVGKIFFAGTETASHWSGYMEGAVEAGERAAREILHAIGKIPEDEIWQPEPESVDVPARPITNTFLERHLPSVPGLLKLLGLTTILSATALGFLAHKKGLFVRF

Acetylcholinesterase [4] = target: T1, Acetylcholinesterase
[5] = target: T4, Amine oxidase [flavin-containing] A (Rattus norvegicus, UniProt P21396); experiment: In vitro inhibitory concentration against Monoamine oxidase A of rat brain homogenates; value ranges from 0.72-0.97; format: tissue-based
T4 sequence (P21396 whole entry): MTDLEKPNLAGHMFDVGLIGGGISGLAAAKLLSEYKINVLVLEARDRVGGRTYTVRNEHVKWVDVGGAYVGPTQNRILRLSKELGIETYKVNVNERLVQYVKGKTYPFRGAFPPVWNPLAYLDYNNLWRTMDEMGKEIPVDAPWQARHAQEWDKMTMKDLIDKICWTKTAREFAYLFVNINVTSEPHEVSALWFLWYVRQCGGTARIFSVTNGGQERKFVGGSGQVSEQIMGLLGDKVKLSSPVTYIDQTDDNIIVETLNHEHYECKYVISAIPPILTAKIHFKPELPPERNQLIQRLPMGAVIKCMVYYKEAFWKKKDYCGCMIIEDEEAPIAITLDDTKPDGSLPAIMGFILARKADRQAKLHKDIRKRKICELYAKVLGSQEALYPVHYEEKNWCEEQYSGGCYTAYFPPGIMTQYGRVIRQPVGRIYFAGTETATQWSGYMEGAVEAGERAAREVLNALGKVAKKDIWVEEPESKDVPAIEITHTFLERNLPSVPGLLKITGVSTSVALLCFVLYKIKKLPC

Acetylcholinesterase [6] = target: T1, Acetylcholinesterase; experiment: In vitro inhibitory concentration against purified Acetylcholinesterase of human erythrocytes; value ranges from […]-[…]
Butyrylcholinesterase [7] = target: T2, Butyrylcholinesterase
Acetylcholinesterase [8] = target: T1, Acetylcholinesterase; experiment: In vitro inhibitory concentration against purified Acetylcholinesterase of human erythrocytes; value ranges from 9.8-157
Butyrylcholinesterase [9] = target: T2, Butyrylcholinesterase; experiment: In vitro inhibitory concentration against Butyrylcholinesterase of horse serum; value ranges from 1.38-1.65; outline: as §1
Acetylcholinesterase [10] = target: T1, Acetylcholinesterase; experiment: In vitro inhibitory concentration against purified Acetylcholinesterase of human erythrocytes; value ranges from 91.8-732
[11] = target: T3, Amine oxidase [flavin-containing] B; experiment: In vitro inhibitory concentration against Monoamine oxidase B of rat brain homogenates; value ranges from 0.07-0.59; format: tissue-based
Outline: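 Rat brain homogenate (in 0.3 M sucrose) as enzyme source; compounds diluted 10⁻²M to 10⁻⁹M in 0.05 M phosphate buffer with 0.15 μM clorgyline; preincubated 60 min at 37 °C, then 10 μM ¹⁴C-phenylethylamine added for 20 min more; stopped with citric acid; metabolites extracted into toluene/ethyl acetate, scintillation counted; activity as % of control, tranylcypromine blank.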

Butyrylcholinesterase [12] = target: T2, Butyrylcholinesterase; experiment: In vitro inhibitory concentration against Butyrylcholinesterase of horse serum; value ranges from 2.1-4.1; outline: as §1
Acetylcholinesterase [13] = target: T1, Acetylcholinesterase; experiment: In vitro inhibitory concentration against purified Acetylcholinesterase of human erythrocytes; value ranges from 1.7-6.4
Acetylcholinesterase [14] = target: T1, Acetylcholinesterase; experiment: In vitro inhibitory concentration against purified Acetylcholinesterase of human erythrocytes; value ranges from 33.4-148
Acetylcholinesterase [15] = target: T1, Acetylcholinesterase; experiment: In vitro inhibitory concentration against purified Acetylcholinesterase of human erythrocytes; value ranges from 0.008-0.012
Butyrylcholinesterase [16] = target: T2, Butyrylcholinesterase; experiment: In vitro inhibitory concentration against Butyrylcholinesterase of horse serum; value ranges from 0.009-0.024; outline: as §1
[17] = target: T3, Amine oxidase [flavin-containing] B; experiment: In vitro inhibitory concentration against Monoamine oxidase B of rat brain homogenates; format: tissue-based
[18] = target: T4, Amine oxidase [flavin-containing] A; experiment: In vitro inhibitory concentration against Monoamine oxidase A of rat brain homogenates; value ranges from 7.6-12.5; format: tissue-based
Acetylcholinesterase [19] = target: T1, Acetylcholinesterase; remark: listed apart in the source
Acetylcholinesterase [20] = target: T1, Acetylcholinesterase; experiment: In vitro inhibitory concentration against purified Acetylcholinesterase of human erythrocytes; value ranges from 11.9-128
[21] = target: T4, Amine oxidase [flavin-containing] A; experiment: In vitro inhibitory concentration against Monoamine oxidase A of rat brain homogenates; value ranges from 190-310; format: tissue-based
Butyrylcholinesterase [22] = target: T2, Butyrylcholinesterase; experiment: In vitro inhibitory concentration against Butyrylcholinesterase of horse serum; value ranges from 0.8-3.2
[23] = target: T4, Amine oxidase [flavin-containing] A; experiment: In vitro inhibitory concentration against Monoamine oxidase A of rat brain homogenates; value ranges from 100-340; format: tissue-based
Butyrylcholinesterase [24] = target: T2, Butyrylcholinesterase; experiment: In vitro inhibitory concentration against Butyrylcholinesterase of horse serum; value ranges from 0.85-1.96; outline: as §1
Acetylcholinesterase [25] = target: T1, Acetylcholinesterase; experiment: In vitro inhibitory concentration against purified Acetylcholinesterase of human erythrocytes; value ranges from 1.7-2.5
[26] = target: T4, Amine oxidase [flavin-containing] A; experiment: In vitro inhibitory concentration against Monoamine oxidase A of rat brain homogenates; value ranges from 29-44; format: tissue-based
[27] = target: T3, Amine oxidase [flavin-containing] B; experiment: In vitro inhibitory concentration against Monoamine oxidase B of rat brain homogenates; value ranges from 6-350
Acetylcholinesterase [28] = target: T1, Acetylcholinesterase; experiment: In vitro inhibitory concentration against purified Acetylcholinesterase of human erythrocytes; value ranges from 5.5-45.9
[29] = target: T3, Amine oxidase [flavin-containing] B; experiment: In vitro inhibitory concentration against Monoamine oxidase B of rat brain homogenates; value ranges from 590-900
[30] = target: T4, Amine oxidase [flavin-containing] A; experiment: In vitro inhibitory concentration against Monoamine oxidase A of rat brain homogenates; value ranges from 260-420; format: tissue-based
[31] = target: T4, Amine oxidase [flavin-containing] A; experiment: In vitro inhibitory concentration against Monoamine oxidase A of rat brain homogenates; value ranges from 600-1100; format: tissue-based
[32] = target: T3, Amine oxidase [flavin-containing] B; experiment: In vitro inhibitory concentration against Monoamine oxidase B of rat brain homogenates; value ranges from 150-360; format: tissue-based
Acetylcholinesterase [33] = target: T1, Acetylcholinesterase; remark: listed apart in the source
Butyrylcholinesterase [34] = target: T2, Butyrylcholinesterase; experiment: In vitro inhibitory concentration against Butyrylcholinesterase of horse serum; value ranges from 4.9-11.2; outline: as §1

T1 sequence (P22303 whole entry): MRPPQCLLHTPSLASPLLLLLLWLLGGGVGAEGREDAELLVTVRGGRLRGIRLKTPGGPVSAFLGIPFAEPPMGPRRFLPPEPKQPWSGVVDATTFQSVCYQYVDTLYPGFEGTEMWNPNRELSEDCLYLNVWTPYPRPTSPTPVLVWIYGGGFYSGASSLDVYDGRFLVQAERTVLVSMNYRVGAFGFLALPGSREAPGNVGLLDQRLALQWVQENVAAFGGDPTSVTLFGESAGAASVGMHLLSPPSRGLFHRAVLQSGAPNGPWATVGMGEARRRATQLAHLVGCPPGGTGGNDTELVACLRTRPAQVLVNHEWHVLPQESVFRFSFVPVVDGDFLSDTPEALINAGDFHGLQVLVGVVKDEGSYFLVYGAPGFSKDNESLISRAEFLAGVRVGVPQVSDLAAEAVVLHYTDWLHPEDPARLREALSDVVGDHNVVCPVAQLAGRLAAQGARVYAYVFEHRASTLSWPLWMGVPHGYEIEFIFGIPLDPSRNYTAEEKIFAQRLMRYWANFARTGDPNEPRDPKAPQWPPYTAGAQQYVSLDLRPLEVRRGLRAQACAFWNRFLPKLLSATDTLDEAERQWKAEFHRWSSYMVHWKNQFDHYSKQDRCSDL
T2 sequence (Q9N1N9 whole entry): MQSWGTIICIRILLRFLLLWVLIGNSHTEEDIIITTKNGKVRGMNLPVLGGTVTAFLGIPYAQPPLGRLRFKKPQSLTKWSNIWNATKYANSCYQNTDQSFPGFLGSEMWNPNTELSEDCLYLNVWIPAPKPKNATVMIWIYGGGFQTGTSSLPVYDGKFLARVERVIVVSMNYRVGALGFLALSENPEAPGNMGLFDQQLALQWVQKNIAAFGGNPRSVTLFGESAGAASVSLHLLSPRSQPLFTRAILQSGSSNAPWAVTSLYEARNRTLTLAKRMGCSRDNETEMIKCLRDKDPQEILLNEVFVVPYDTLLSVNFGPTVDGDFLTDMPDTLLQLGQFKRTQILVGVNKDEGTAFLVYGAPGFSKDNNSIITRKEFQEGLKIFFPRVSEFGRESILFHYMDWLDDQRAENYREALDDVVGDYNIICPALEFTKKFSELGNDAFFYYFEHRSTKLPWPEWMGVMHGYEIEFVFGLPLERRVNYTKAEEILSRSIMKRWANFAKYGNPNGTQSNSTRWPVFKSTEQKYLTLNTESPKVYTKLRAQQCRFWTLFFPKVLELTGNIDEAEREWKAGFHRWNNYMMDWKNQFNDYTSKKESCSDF

Q: For `C#CCN(C)C1CCc2cccc(OC(=O)N(C)CCC)c21` (stereo not drawn), which IC50 (Acetylcholinesterase [1]) is on record?
A: Its IC50 is over 1000 µM.

Q: How did the IC50 (Butyrylcholinesterase [2]) turn out when `C#CCNC1CCc2c(OC(=O)N(C)CC)cccc21` (stereo not drawn) was run?
A: Its IC50 is 0.019 µM.

Q: And the IC50 [3]?
A: The IC50 was 150 µM.

Q: What about the IC50 (Acetylcholinesterase [4]) of the same molecule?
A: The IC50 was 2.15 µM.

Q: What about the IC50 [5] of the same molecule?
A: Its IC50 is 0.83 µM.

Q: With `C#CCNC1CCc2ccc(OC(=O)NCC)cc21` (stereo not drawn) as the molecule, how does the IC50 (Acetylcholinesterase [6]) read?
A: The IC50 was 13.7 µM.

Q: Which IC50 (Butyrylcholinesterase [7]) does the source give for `C#CCN(C)C(C)Cc1cccc(OC(=O)N(C)CCC)c1` (stereo not drawn) here?
A: Its IC50 is 22.8 µM.

Q: What about the IC50 (Acetylcholinesterase [8]) of the same molecule?
A: The IC50 was 33.1 µM.

Q: For `C#CCN(C)C(C)Cc1cccc(OC(=O)N(C)CC)c1` (stereo not drawn), which IC50 (Butyrylcholinesterase [9]) is on record?
A: The IC50 was 1.5 µM.

Q: What about the IC50 (Acetylcholinesterase [10]) of the same molecule?
A: Its IC50 is 234 µM.

Q: And the IC50 [11]?
A: The IC50 was 0.1 µM.

Q: For `C#CCNC1CCc2ccc(OC(=O)N(CC)C3CCCCC3)cc21` (stereo not drawn), which IC50 (Acetylcholinesterase [6]) is on record?
A: Its IC50 is 17.9 µM.

Q: What does the source list for `C#CCNC1CCc2cccc(OC(=O)N(C)C)c21` (stereo not drawn)?
A: IC50 (Butyrylcholinesterase [12]): 2.8 µM; IC50 (Acetylcholinesterase [13]): 2.5 µM

Q: With `CCN(C)C(=O)Oc1ccc2c(c1)CC(N)CC2` (stereo not drawn) as the molecule, how does the IC50 (Acetylcholinesterase [14]) read?
A: The IC50 was 79.6 µM.

Q: With `C#CCN(C)C1CCc2ccc(OC(=O)N(C)CC)cc21` (stereo not drawn) as the molecule, how does the IC50 (Acetylcholinesterase [1]) read?
A: The IC50 was over 1300 µM.

Q: `CN(C)C(=O)Oc1cccc2c1CCC2N` (stereo not drawn) was tested. Which IC50 (Acetylcholinesterase [15]) did it give?
A: The IC50 was 0.009 µM.

Q: What about the IC50 (Butyrylcholinesterase [16]) of the same molecule?
A: Its IC50 is 0.014 µM.

Q: What about the IC50 [17] of the same molecule?
A: The IC50 was over 1000 µM.

Q: What about the IC50 [18] of the same molecule?
A: Its IC50 is 9.8 µM.

Q: For `CN(C)C(=O)Oc1ccc2c(c1)CC(N)CC2` (stereo not drawn), which IC50 (Acetylcholinesterase [19]) is on record?
A: The IC50 was 3.24 µM.

Q: How did the IC50 [17] turn out when `C#CCNC1CCc2ccc(OC(=O)N(C)CC)cc21` (stereo not drawn) was run?
A: The IC50 was over 1000 µM.

Q: What about the IC50 (Acetylcholinesterase [20]) of the same molecule?
A: Its IC50 is 47 µM.

Q: What about the IC50 [21] of the same molecule?
A: The IC50 was 250 µM.

Q: What about the IC50 (Butyrylcholinesterase [22]) of the same molecule?
A: The IC50 was 1.5 µM.

Q: `C#CCNC(C)Cc1ccccc1` (stereo not drawn) was tested. Which IC50 [23] did it give?
A: Its IC50 is 195 µM.

Q: Which IC50 (Acetylcholinesterase [6]) does the source give for `CNC1CCc2ccc(OC(=O)N(C)C)cc21` (stereo not drawn) here?
A: The IC50 was 1.07 µM.

Q: What about the IC50 (Butyrylcholinesterase [24]) of the same molecule?
A: The IC50 was 0.95 µM.

Q: For `C#CCN(C)[C@H](C)Cc1cccc(OC(=O)N(C)CCCCCC)c1`, which IC50 (Acetylcholinesterase [25]) is on record?
A: Its IC50 is 2 µM.

Q: `C#CCN(C)C1CCc2ccc(OC(=O)N(C)C)cc21` (stereo not drawn) was tested. Which IC50 [26] did it give?
A: The IC50 was 36 µM.

Q: What about the IC50 [27] of the same molecule?
A: Its IC50 is 47 µM.

Q: What about the IC50 (Acetylcholinesterase [28]) of the same molecule?
A: Its IC50 is 12.9 µM.

Q: `C#CCN(C)C1CCc2cccc(OC(=O)N(C)C)c21` (stereo not drawn) was tested. Which IC50 [29] did it give?
A: Its IC50 is 730 µM.

Q: What about the IC50 [30] of the same molecule?
A: The IC50 was 330 µM.

Q: `C#CCNC(C)Cc1cccc(O)c1` (stereo not drawn) was tested. Which IC50 [31] did it give?
A: Its IC50 is 830 µM.

Q: What about the IC50 [32] of the same molecule?
A: The IC50 was 230 µM.

Q: How did the IC50 (Acetylcholinesterase [33]) turn out when `C#CCNC1CCc2ccc(OC(=O)N(C)c3ccc(OC)cc3)cc21` (stereo not drawn) was run?
A: Its IC50 is 0.86 µM.

Q: What about the IC50 (Butyrylcholinesterase [34]) of the same molecule?
A: The IC50 was 6.4 µM.
